# Data reported in ChEMBL document CHEMBL1155167, “Fluoroquinolone resistance in atypical pneumococci and oral streptococci: evidence of horizontal gene transfer of fluoroquinolone resistance determinants from Streptococcus pneumoniae” (2007).
# Key:
# Assay type in all cases: functional
# Streptococcus viridans [1] = assay: Antimicrobial activity against Viridans streptococcus L20 with gyrB Ser494Thr, parC Ser52Gly and Asn91Asp mutation by broth dilution method
# In short: (§1)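 Ciprofloxacin and levofloxacin MICs were determined by broth dilution following CLSI (formerly NCCLS) guidance. S. pneumoniae ATCC 6303 and ATCC 49619 served as control strains. Reference strains were S. mitis ATCC 49456 and S. oralis ATCC 10557. The clinical isolates came from patients at a Hong Kong teaching hospital.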
# Streptococcus viridans [2] = assay: Antimicrobial activity against Viridans streptococcus L18 with gyrA Ser114Gly, Asp142Asn, gyrB Ser494Thr and parE Ile460Val mutation by broth dilution method; in short: as §1
# Streptococcus oralis [3] = assay: Antimicrobial activity against Streptococcus oralis HK122 with gyrA Ser114Gly, and parC Ser52Gly, Asn91Asp mutation by broth dilution method; in short: as §1
# Streptococcus mitis [4] = assay: Antimicrobial activity against Streptococcus mitis HK135786 with gyrA Ser114Gly, and parC Ser52Gly, Asn91Asp mutation by broth dilution method; in short: as §1
# Streptococcus oralis [5] = assay: Antimicrobial activity against Streptococcus oralis HK62 with gyrA Ser114Gly, and parC Ser52Gly, Asn91Asp mutation by broth dilution method; in short: as §1
# Streptococcus oralis [6] = assay: Antimicrobial activity against Streptococcus oralis HK417 with gyrA Ser114Gly, and parC Ser52Gly, Asn91Asp mutation by broth dilution method; in short: as §1
# Streptococcus oralis [7] = assay: Antimicrobial activity against Streptococcus oralis ATCC 10557 with gyrA Ser114Gly, and parC Ser52Gly, Asn91Asp mutation by broth dilution method; in short: as §1
# Streptococcus oralis [8] = assay: Antimicrobial activity against Streptococcus oralis HK386 with gyrA Ser114Gly, and parC Ser52Gly, Asn91Asp mutation by broth dilution method; in short: as §1
# Streptococcus mitis [9] = assay: Antimicrobial activity against Streptococcus mitis HK666 with gyrA Ser114Gly, and parC Ser52Gly, Asn91Asp, Glu135Asp mutation by broth dilution method; in short: as §1
# Streptococcus oralis [10] = assay: Antimicrobial activity against Streptococcus oralis HK300 with gyrA Ser114Gly, and parC Ser52Gly, Asn91Asp mutation by broth dilution method; in short: as §1
# Streptococcus mitis [11] = assay: Antimicrobial activity against Streptococcus mitis HK680 with gyrA Ser114Gly, and parC Ser52Gly, Asn91Asp mutation by broth dilution method; in short: as §1
# Streptococcus mitis [12] = assay: Antimicrobial activity against Streptococcus mitis HK29 with gyrA Ser114Gly, and parC Ser52Gly, Asn91Asp mutation by broth dilution method; in short: as §1
# Streptococcus oralis [13] = assay: Antimicrobial activity against Streptococcus oralis HK816 with gyrA Ser81Leu, Ser114Gly and parC Ser52Gly, Ser79Tyr, Asn91Asp mutation by broth dilution method; in short: as §1
# Streptococcus oralis [14] = assay: Antimicrobial activity against Streptococcus oralis HK754 with gyrA Ser81Leu, Ser114Gly, gyrB Ser494Thr, parC Ser52Gly, Asp83Tyr, Asn91Asp and parE Arg447Ser mutation by broth dilution method; in short: as §1
# Streptococcus oralis [15] = assay: Antimicrobial activity against Streptococcus oralis HK299 with gyrA Ser114Gly, and parC Ser52Gly, Asn91Asp mutation by broth dilution method; in short: as §1
# Streptococcus oralis [16] = assay: Antimicrobial activity against Streptococcus oralis HK553 with gyrA Ser114Gly, and parC Ser52Gly, Asn91Asp mutation by broth dilution method; in short: as §1
# Streptococcus oralis [17] = assay: Antimicrobial activity against Streptococcus oralis HK51with gyrA Ser114Gly, and parC Ser52Gly, Asn91Asp mutation by broth dilution method; in short: as §1
# Streptococcus mitis [18] = assay: Antimicrobial activity against Streptococcus mitis HK651 with gyrA Ser114Gly, and parC Ser52Gly, Asn91Asp mutation by broth dilution method; in short: as §1
# Streptococcus viridans [19] = assay: Antimicrobial activity against Viridans streptococcus L7 with gyrA Ser114Gly, gyrB Ser494Thr and parC Ser52Gly, Asn91Asp mutation by broth dilution method; in short: as §1
# Streptococcus oralis [20] = assay: Antimicrobial activity against Streptococcus oralis HK271 with gyrA Ser114Gly, and parC Ser52Gly, Asn91Asp mutation by broth dilution method; in short: as §1
# Streptococcus mitis [21] = assay: Antimicrobial activity against Streptococcus mitis ATCC 49456 with gyrA Ser114Gly, and parC Ser52Gly, Asn91Asp, Glu135Asp mutation by broth dilution method; in short: as §1
# Streptococcus mitis [22] = assay: Antimicrobial activity against Streptococcus mitis HK467 with gyrA Ser114Gly, Leu155Val and parC Ser52Gly, Asn91Asp, mutation by broth dilution method; in short: as §1
# Streptococcus oralis [23] = assay: Antimicrobial activity against Streptococcus oralis HK579 with gyrA Ser114Gly, and parC Ser52Gly, Asn91Asp mutation by broth dilution method; in short: as §1
# Streptococcus mitis [24] = assay: Antimicrobial activity against Streptococcus mitis HK141 with gyrA Ser114Gly, and parC Ser52Gly, Asn91Asp mutation by broth dilution method; in short: as §1
# Streptococcus viridans [25] = assay: Antimicrobial activity against Viridans streptococcus L16 with gyrA Ser114Gly, gyrB Ser494Thr and parC Ser52Gly, Asn91Asp mutation by broth dilution method; in short: as §1
# Streptococcus oralis [26] = assay: Antimicrobial activity against Streptococcus oralis HK587 with gyrA Ser114Gly, and parC Ser52Gly, Asn91Asp mutation by broth dilution method; in short: as §1
# Streptococcus oralis [27] = assay: Antimicrobial activity against Streptococcus oralis HK232 with gyrA Ser114Gly, and parC Ser52Gly, Asn91Asp mutation by broth dilution method; in short: as §1
# Streptococcus mitis [28] = assay: Antimicrobial activity against Streptococcus mitis HK677 with gyrA Ser81Leu, Ser114Gly, gyrB Ser494Thr, parC Ser52Gly, Asp83Tyr, Asn91Asp and parE Arg447Ser mutation by broth dilution method; in short: as §1
# Streptococcus mitis [29] = assay: Antimicrobial activity against Streptococcus mitis HK137453 with gyrA Ser114Gly, and parC Ser52Gly, Asn91Asp mutation by broth dilution method; in short: as §1
# Streptococcus viridans [30] = assay: Antimicrobial activity against Viridans streptococcus L2 with gyrA Ser114Gly, gyrB Ser494Thr and parC Ser52Gly, Asn91Asp mutation by broth dilution method; in short: as §1
# Streptococcus mitis [31] = assay: Antimicrobial activity against Streptococcus mitis HK188 with gyrA Ser114Gly, and parC Ser52Gly, Asn91Asp, Glu135Asp mutation by broth dilution method; in short: as §1
# Streptococcus oralis [32] = assay: Antimicrobial activity against Streptococcus oralis HK619 with gyrA Ser114Gly, and parC Ser52Gly, Asn91Asp mutation by broth dilution method; in short: as §1
# Streptococcus oralis [33] = assay: Antimicrobial activity against Streptococcus oralis HK574 with gyrA Ser114Gly, Leu155Val, gyrB Ile385Val, Met483Thr, Ser494Thr and parC Ser52Gly, Asn91Asp mutation by broth dilution method; in short: as §1
# Streptococcus mitis [34] = assay: Antimicrobial activity against Streptococcus mitis HK125807 with gyrA Ser114Gly, and parC Ser52Gly, Asn91Asp mutation by broth dilution method; in short: as §1
# Streptococcus viridans [35] = assay: Antimicrobial activity against Viridans streptococcus L17 with gyrA Ser114Gly, gyrB Ser494Thr and parC Ser52Gly, Asn91Asp mutation by broth dilution method; in short: as §1
# Streptococcus mitis [36] = assay: Antimicrobial activity against Streptococcus mitis HK260 with gyrA Ser114Gly, and parC Ser52Gly, Asn91Asp mutation by broth dilution method; in short: as §1
# Streptococcus oralis [37] = assay: Antimicrobial activity against Streptococcus oralis HK312 with gyrA Ser114Gly, and parC Ser52Gly, Asn91Asp mutation by broth dilution method; in short: as §1
# Streptococcus oralis [38] = assay: Antimicrobial activity against Streptococcus oralis HK575 with gyrA Ser114Gly, Leu155Val and parC Ser52Gly, Asn91Asp, Pro140Ser mutation by broth dilution method; in short: as §1
# Streptococcus viridans [39] = assay: Antimicrobial activity against Viridans streptococcus L21 with gyrB Ser494Thr and parC Lys137Asn mutation by broth dilution method; in short: as §1
# Streptococcus oralis [40] = assay: Antimicrobial activity against Streptococcus oralis HK496 with gyrA Ser114Gly, and parC Ser52Gly, Asn91Asp mutation by broth dilution method; in short: as §1
# Streptococcus viridans [41] = assay: Antimicrobial activity against Viridans streptococcus L26 gyrA Ser81Phe and parC Lys137Asn mutation by broth dilution method; in short: as §1
# Streptococcus oralis [42] = assay: Antimicrobial activity against Streptococcus oralis HK123 with gyrA Ser114Gly, and parC Ser52Gly, Asn91Asp mutation by broth dilution method; in short: as §1
# Streptococcus viridans [43] = assay: Antimicrobial activity against Viridans streptococcus L19 with gyrA Ser114Gly, gyrB Ser494Thr, parC Ser52Gly, Asn91Asp and parE Ile460Val mutation by broth dilution method; in short: as §1
smiles,measurement,setting,value
C[C@H]1COc2c(N3CCN(C)CC3)c(F)cc3c(=O)c(C(=O)O)cn1c23.C[C@H]1COc2c(N3CCN(C)CC3)c(F)cc3c(=O)c(C(=O)O)cn1c23.O [LEVOFLOXACIN],MIC,Streptococcus viridans [1],2 µg/mL
same,MIC,Streptococcus viridans [2],2 µg/mL
same,MIC,Streptococcus oralis [3],1 µg/mL
same,MIC,Streptococcus mitis [4],1 µg/mL
same,MIC,Streptococcus oralis [5],1 µg/mL
same,MIC,Streptococcus oralis [6],1 µg/mL
same,MIC,Streptococcus oralis [7],1 µg/mL
same,MIC,Streptococcus oralis [8],2 µg/mL
same,MIC,Streptococcus mitis [9],2 µg/mL
same,MIC,Streptococcus oralis [10],1 µg/mL
same,MIC,Streptococcus mitis [11],1 µg/mL
same,MIC,Streptococcus mitis [12],2 µg/mL
same,MIC,Streptococcus oralis [13],32 µg/mL
same,MIC,Streptococcus oralis [14],≥ 32 µg/mL
same,MIC,Streptococcus oralis [15],2 µg/mL
same,MIC,Streptococcus oralis [16],1 µg/mL
same,MIC,Streptococcus oralis [17],2 µg/mL
same,MIC,Streptococcus mitis [18],0.5 µg/mL
same,MIC,Streptococcus viridans [19],2 µg/mL
same,MIC,Streptococcus oralis [20],1 µg/mL
same,MIC,Streptococcus mitis [21],1 µg/mL
same,MIC,Streptococcus mitis [22],1 µg/mL
same,MIC,Streptococcus oralis [23],2 µg/mL
same,MIC,Streptococcus mitis [24],0.5 µg/mL
same,MIC,Streptococcus viridans [25],1 µg/mL
same,MIC,Streptococcus oralis [26],2 µg/mL
same,MIC,Streptococcus oralis [27],1 µg/mL
same,MIC,Streptococcus mitis [28],≥ 32 µg/mL
same,MIC,Streptococcus mitis [29],1 µg/mL
same,MIC,Streptococcus viridans [30],2 µg/mL
same,MIC,Streptococcus mitis [31],0.5 µg/mL
same,MIC,Streptococcus oralis [32],2 µg/mL
same,MIC,Streptococcus oralis [33],2 µg/mL
same,MIC,Streptococcus mitis [34],1 µg/mL
same,MIC,Streptococcus viridans [35],1 µg/mL
same,MIC,Streptococcus mitis [36],< 0.25 µg/mL
same,MIC,Streptococcus oralis [37],1 µg/mL
same,MIC,Streptococcus oralis [38],1 µg/mL
same,MIC,Streptococcus viridans [39],2 µg/mL
same,MIC,Streptococcus oralis [40],1 µg/mL
same,MIC,Streptococcus viridans [41],16 µg/mL
same,MIC,Streptococcus oralis [42],1 µg/mL
same,MIC,Streptococcus viridans [43],2 µg/mL
